SIRT5 block: SIRT5 desuccinylase inhibitors, primary screen, biochemical, fluorescence imaging, single point, set 5; NAD-dependent protein deacylase sirtuin-5, mitochondrial (Homo sapiens), Q9NXA8; Purified SirT5, succinyl-peptide AMC, trypsin-coupled fluorescence; inhibition, % at 15 µM; 330,000 tested, 1.1% active; AID 652115, 2013; in the data active = inhibition above about 15%; inconclusive = no clear call, values can overlap the other calls
Target sequence (Q9NXA8 whole entry, looked up): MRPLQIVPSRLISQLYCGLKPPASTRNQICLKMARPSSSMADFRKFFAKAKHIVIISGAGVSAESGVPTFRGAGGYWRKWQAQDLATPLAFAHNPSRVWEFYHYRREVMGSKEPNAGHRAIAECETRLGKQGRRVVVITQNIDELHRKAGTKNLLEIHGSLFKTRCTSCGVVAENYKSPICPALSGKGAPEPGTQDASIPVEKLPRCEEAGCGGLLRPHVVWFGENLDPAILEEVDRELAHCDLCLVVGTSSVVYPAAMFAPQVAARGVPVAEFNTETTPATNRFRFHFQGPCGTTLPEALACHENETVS
S100A4 MyoIIA: inhibitors of S100A4-myosin IIA peptide binding, primary screen, biochemical, fluorescence polarization, TAMRA-MyoIIA peptide; inhibition, % at 10.7 µM; 360,000 tested, 0.14% active;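 active = mean inhibition of at least 70% across replicates, with every replicate also reaching that level; inconclusive = mean inhibition reaches 70% but some replicates fall short; inactive = mean inhibition below 70%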
Target sequence (P26447 whole entry, looked up): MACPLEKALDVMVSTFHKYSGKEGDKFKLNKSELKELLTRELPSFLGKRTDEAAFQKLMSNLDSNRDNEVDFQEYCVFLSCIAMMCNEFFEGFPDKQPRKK
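System – human S100A4 monomer protein, biochemical binding assay · Buffer or medium – Calcium-containing HEPES buffer, pH 7.2 · Timing – 5 min between mix addition and reading · Also added – TAMRA-labelled myosin IIA heavy-chain peptide probe, 5 nM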
Statin myotox sup: suppressors of statin myotoxicity in C2C12 myotubes, primary screen, cell-based, single point, plate reader. C2C12 myotubes + simvastatin, ATP luminescence, 48 h; scaled: DMSO 0, geranylgeraniol control 100. AID 602340, 2012. 330,000 tested, 0.78% active. rescue of ATP level, % at 7.49 µM;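 active = mean ATP rescue above about 67%, or every replicate alone reaching that limit, limit read from the data, passing the limit was not always enough; inconclusive = no clear call, values can overlap the other calls; inactive = mean under the limit and some replicate under it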;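 note: myotubes were challenged with 10 µM simvastatin during compound exposure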
rRNA inh HTS: reduced GFP signal of wild-type E. coli, primary screen, bacterial rRNA inhibitor project, GFP/RFP fluorescence, OD600, single point | 350,000 tested, 1.6% active | GFP signal change (wild-type ribosome), % (no concentration beside the values) | E. coli WT GFP vs humanized-ribosome RFP mutants, 24 h; stronger effect = lower value; DMSO median 0, no signal -100;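 active = significant combined selectivity score with lowered wild-type GFP, culture density cut under 30%, mutant RFP and density less affected; inactive = any of these conditions unmet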
Cneo AK release: Cryptococcus neoformans cell lysis inducers, primary screen, AK release luminescence, single concentration; C. neoformans lysis, adenylate kinase release luminescence, 4 h; normalised: neutral wells 0, clomiphene wells 100; lysis activity, % at 15 µM; 360,000 tested, 0.2% active; AID 651654, 2012;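 active = mean lysis activity across replicates of at least 80%, whatever share of replicates individually reach that level; inactive = mean lysis activity below 80%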
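Test system: log-phase Cryptococcus neoformans yeast cells; Quantity: yeast cell density of 5 × 10^6 cells/mL; Buffer or medium: YPD; Doses: single compound concentration per well; Timing: 4 h at 37 °C static, read 1 h later; Measured by: AK luminescence; Read-out basis: lysis from increased AK signal; Control set: Clomiphene as positive control.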
PGC1a acetyl inh: inhibitors of PGC1a acetylation signal, primary screen, cell-based, U2OS, AlphaScreen, inhibitor mode | AlphaScreen anti-acetyl-lysine; with virally co-expressed GCN5 acetyltransferase | inhibition, % at 15.6 µM | 350,000 tested, 0.17% active;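 active = every replicate shows inhibition of at least 40%; inconclusive = mean inhibition at least 40% but some replicate below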;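 note: 0% = neutral control wells and 100% = positive control wells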
An asterisk follows results filed as active; ? = inconclusive; . = no result shown. A selection: hits, their analogues and other compounds. The true share with any hit is near 3%.

SMILES	SIRT5 block	S100A4 MyoIIA	Statin myotox sup	rRNA inh HTS	Cneo AK release	PGC1a acetyl inh
O=C(N[C@@H]1CC[C@@H](CCn2cc(-c3ccc(F)cc3)nn2)O[C@@H]1CO)c1cnccn1	15.1*	-29.4	6.2	-0.1	0.0	-9.4
Clc1ccc(C2=Nc3cc(Cl)ccc3OC2)cc1	-4.1	-2.7	.	-28.6	.	-12.3
O=c1[nH]cnc2c1sc1nc(-c3ccccc3)c3c(c12)CCCC3	-2.9	1.8	.	11.0	.	.
O=C(NN=C1c2ccccc2-c2ccccc21)c1ccccc1Br	-1.7	1.2	1.7	27.6	-0.8	66.1*
C[C@@H]1CCCCO[C@H](CN(C)Cc2ccc(C(F)(F)F)cc2)[C@H](C)CN([C@H](C)CO)C(=O)c2cc(NC(=O)Cc3ccccc3)ccc2O1	.	.	133.7*	1.5	-1.0	?
CCNC(=O)C[C@H]1CC[C@H]2[C@@H](COc3ccc(NC(=O)c4cc(C)on4)cc3C(=O)N2C)O1	-3.5	-16.6	12.6	-0.3	-8.2	8.0
C[C@@H]1CN([C@H](C)CO)C(=O)Cc2cc(NC(=O)Nc3cccc4ccccc34)ccc2O[C@@H]1CN(C)S(=O)(=O)c1cccs1	.	.	75.2*	1.1	-0.2	8.2
CC1=C(C(=O)OCc2ccccc2)C(c2ccccc2)NC(=O)N1 (stereo not drawn)	.	-4.5	8.7	-5.1	80.3*	-0.2
COc1ccccc1NC(=O)N[C@@H]1CC[C@H](CCNS(=O)(=O)c2ccc(Cl)cc2)O[C@H]1CO	5.0	2.1	-8.1	-1.6	0.2	-7.9
Cc1ccc(S(=O)(=O)N2CCN(C(=O)COC(=O)c3ncc(Cl)c(Cl)c3Cl)CC2)c(C)c1	-0.6	-12.8	-1.5	-22.8*	-1.9	.
CCCC(CCC(=O)Nc1ccc(C(=O)OC)cc1)C(=O)O (stereo not drawn)	.	.	-1.6	.	0.0	8.3
CC(C)NC(=O)N(C)C[C@@H]1Oc2c(NS(=O)(=O)c3ccc(Cl)cc3)cccc2C(=O)N([C@@H](C)CO)C[C@H]1C	.	5.2	-18.6	-0.2	-0.4	-5.6
CC=Cc1ccc2n(c1=O)C[C@@H]1[C@@H](CO)[C@H](C(=O)NCc3ccc4c(c3)OCO4)[C@H]2N1C(C)=O (mixture of isomers)	5.4	124.9*	14.6	-2.1	-4.6	.
CCCCn1c(N)c(N(CCOC)C(=O)c2c(CC)noc2C)c(=O)[nH]c1=O	19.7*	-18.5	4.1	7.5	0.3	6.3
CC(C)NC(=O)Nc1ccc2c(c1)C(=O)N([C@H](C)CO)C[C@@H](C)[C@@H](CN(C)Cc1ccc(C(=O)O)cc1)OCCCC[C@H](C)O2	-3.4	3.9	.	4.2	-1.4	10.8
C[C@H]1CN([C@@H](C)CO)C(=O)Cc2cc(NC(=O)c3ccncc3)ccc2O[C@@H]1CN(C)Cc1ccc2c(c1)OCO2	5.4	5.8	10.8	-4.9	-11.5	8.2
O=[N+]([O-])c1ccc2nc(C(O)C(O)c3nc4ccc([N+](=O)[O-])cc4[nH]3)[nH]c2c1 (stereo not drawn)	99.8*	0.1	-4.1	9.6	-4.8	-3.4
O=C(N/N=C/c1ccc[nH]1)c1cc(-c2ccc(Cl)cc2)nc2ccccc12	-0.6	-6.2	.	-38.5*	.	8.8
COc1ccc(C(=O)c2cn[nH]c2-c2cc(Cl)ccc2O)cc1	.	.	144.1*	.	0.9	2.7
COc1ccccc1NC(=O)Nc1nn(C)c2cccc(N(C)C)c12	-8.5	-22.2	.	-30.3*	.	.
O=C(NC[C@H]1[C@@H](c2ccccc2)[C@@H](CO)N1C(=O)C1CCC1)NC1CCCC1	.	.	9.5	-1.1	97.4*	2.8
O=C(COc1ccccc1)NCC(c1ccco1)N1CCN(c2ccc(F)cc2)CC1 (stereo not drawn)	18.5*	7.2	.	-14.4	7.0	.
Cc1ccc(S(=O)(=O)Nc2ccc3c(c2)C(=O)N([C@@H](C)CO)C[C@H](C)[C@@H](CN(C)C(=O)Nc2ccc(C(F)(F)F)cc2)O3)cc1	15.9*	4.1	-74.2	0.2	-0.4	-11.7
COc1ccc(S(=O)(=O)Nc2ccc3c(c2)C(=O)N([C@H](C)CO)C[C@H](C)[C@H](CN(C)C)OCCCC[C@H](C)O3)cc1	3.1	-4.1	.	2.0	0.4	6.6
Cc1noc(C)c1S(=O)(=O)Nc1ccc2c(c1)C(=O)N([C@@H](C)CO)C[C@H](C)[C@@H](CN(C)C(=O)NC(C)C)O2	4.2	0.0	.	2.5	63.6	1.6
SMILES	SIRT5 block	S100A4 MyoIIA	Statin myotox sup	rRNA inh HTS	Cneo AK release	PGC1a acetyl inh
CC(=O)N1[C@H](C)C=C[C@]1(Cc1ccccc1)C(=O)NCc1cc(F)cc(C(F)(F)F)c1	23.4*	-6.0	17.1	-20.1	0.0	-10.4
Cc1cc(=S)[nH]c2c(C)cccc12	.	.	74.2*	.	1.3	-6.1
Oc1ccc(Br)cc1/C=N/NC(=S)NCCc1ccccc1	3.4	-11.1	25.8	-47.0	11.4	.
O=C(N/N=C/c1cccs1)c1ccc(-n2cccc2)cc1	-3.9	0.2	.	-22.6*	.	.
CCCNC(=O)N[C@@H]1CC[C@H](CCn2cc(C3CCCCC3)nn2)O[C@@H]1CO	17.5*	1.4	-1.6	-0.9	-0.8	2.2
CCN(CC)S(=O)(=O)c1ccc(-c2nnco2)cc1	.	.	11.5	.	3.0	-4.3
O=C(Nc1ccc(C(=O)O)cc1)/C(=C\C=C\c1ccccc1)NC(=O)c1cccc(Br)c1	.	-4.1	.	-41.2	.	.

Screens as filed in PubChem.
